Data reported in ChEMBL document CHEMBL2396523, “The synthesis of isopropylidene mRNA cap analogs modified with phosphorothioate moiety and their evaluation as promoters of mRNA translation” (Bioorg Med Chem Lett, 2013).

Experiments:
Oryctolagus cuniculus = organism: Oryctolagus cuniculus; experiment: Translational activity in Flexi rabbit reticulocyte lysate assessed as luciferase mRNA activity after 60 mins relative to m7GpppG; format: functional
Summary of the method: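 Luciferase mRNAs capped by in vitro transcription, added at several concentrations to rabbit reticulocyte lysate optimized for cap-dependent translation. Luminometry of luciferase activity 60 min after mRNA addition. Translation efficiency taken from slope of luciferase activity versus mRNA concentration, averaged over replicate experiments.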

[1] = Translational activity in human immature DC assessed as time point of maximal protein expression by bioluminescence assay; format: functional
Summary of the method: (§1)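 Luciferase-coding mRNAs made by T7 RNA polymerase in vitro transcription with the respective cap, electroporated into human immature dendritic cells. Luciferase activity measured over 72 h after electroporation, duplicate measurements. Mathematical modeling of the time course gave translational efficiency, time of maximal protein expression and total protein expression.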

[2] = target: Eukaryotic translation initiation factor 4E (Mus musculus) (UniProt P63073); experiment: Binding affinity to mouse eIF4E by fluorescence quenching assay
Chain of Eukaryotic translation initiation factor 4E (Mus musculus) (P63073 whole entry): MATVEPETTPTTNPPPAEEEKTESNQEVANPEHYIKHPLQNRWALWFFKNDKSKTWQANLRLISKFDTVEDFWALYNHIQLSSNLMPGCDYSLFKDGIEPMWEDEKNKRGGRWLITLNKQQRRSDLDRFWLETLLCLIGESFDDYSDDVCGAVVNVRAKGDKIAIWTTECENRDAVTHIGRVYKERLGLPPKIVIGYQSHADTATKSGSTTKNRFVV
Summary of the method: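 Murine eIF4E titrated with cap analog solution; intrinsic Trp fluorescence quenching recorded at 337 nm with excitation at 280 nm. Equilibrium association constant (KAS) of the cap analog–eIF4E complex derived from the titration curves.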

Homo sapiens = organism: Homo sapiens; experiment: Translational activity in human immature DC assessed as luciferase mRNA activity after 72 hrs by bioluminescence assay relative to m2 7,3'-OGpppG; format: functional; summary of the method: as §1
[3] = Translational activity in human immature DC assessed as total protein expression after 72 hrs by bioluminescence assay relative to m2 7,3'-OGpppG; format: functional; summary of the method: as §1
[4] = Drug degradation in aqueous buffer at pH 2 after 4.5 hrs by RP HPLC analysis; format: physicochemical; conditions: pH 2, 4.5 h
Summary of the method: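 Isopropylidene removal done in aqueous buffer at pH 2, 37 °C, for 4.5 h. Reaction progress followed by RP HPLC.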

SMILES | Ratio (Oryctolagus cuniculus) | Ka [2] | Ratio (Homo sapiens) | Stability [4] | TIME [1] | Ratio [3]
CO[C@H]1[C@@H](O)[C@H](n2c[n+](C)c3c(O)nc(N)nc32)O[C@@H]1COP(=O)(O)OP(=O)([O-])OP(=O)(O)OC[C@H]1O[C@@H](n2cnc3c(=O)[nH]c(N)nc32)[C@H](O)[C@@H]1O | 1.32 | 10.2 µM⁻¹ | – | – | 9.25 h | –
C[n+]1cn([C@@H]2O[C@H](COP(=O)([O-])OP(=O)(S)OP(=O)(O)OC[C@H]3O[C@@H](n4cnc5c(=O)[nH]c(N)nc54)[C@H](O)[C@@H]3O)[C@@H]3OC(C)(C)O[C@H]32)c2nc(N)nc(O)c21 (mixture of isomers; 2a) | 1.33 | 5.6 µM⁻¹ | 1.23 | – | 11.1 h | 1.62
C[n+]1cn([C@@H]2O[C@H](COP(=O)([O-])OP(=O)(S)OP(=O)(O)OC[C@H]3O[C@@H](n4cnc5c(=O)[nH]c(N)nc54)[C@H](O)[C@@H]3O)[C@@H]3OC(C)(C)O[C@H]32)c2nc(N)nc(O)c21 (mixture of isomers; 2b) [listing 1 of 2 here] | – | – | – | Stable | – | –

The next lines start with results.

Ratio (Oryctolagus cuniculus) | Ka [2] | Ratio (Homo sapiens) | Stability [4] | SMILES | TIME [1] | Ratio [3]
0.8 | 2.9 µM⁻¹ | – | – | C[n+]1cn([C@@H]2O[C@H](COP(=O)(O)OP(=O)([O-])OP(=O)(O)OC[C@H]3O[C@@H](n4cnc5c(=O)[nH]c(N)nc54)[C@H](O)[C@@H]3O)[C@@H]3OC(C)(C)O[C@H]32)c2nc(N)nc(O)c21 | – | –
1.16 | 9.2 µM⁻¹ | 1.08 | – | C[n+]1cn([C@@H]2O[C@H](COP(=O)([O-])OP(=O)(S)OP(=O)(O)OC[C@H]3O[C@@H](n4cnc5c(=O)[nH]c(N)nc54)[C@H](O)[C@@H]3O)[C@@H]3OC(C)(C)O[C@H]32)c2nc(N)nc(O)c21 (mixture of isomers; 2b) [listing 2 of 2 here] | 8.9 h | 0.97
